Experimental data: ChEMBL document CHEMBL1649139, “A novel gene, erm(41), confers inducible macrolide resistance to clinical isolates of Mycobacterium abscessus but is absent from Mycobacterium chelonae” (2009)
≈ marks a conversion by molar mass, not a printed value.

Legend:
Assay type in all cases: functional
[1] = tested on: Mycobacteroides abscessus; assay: Antimicrobial activity against Mycobacterium abscessus isolate MC1082 at day 9 by broth microdilution method; conditions: isolate MC1082, 216 h
Outline: (§1)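 Clarithromycin MIC by CLSI-conforming broth microdilution. Before testing, cultures were preincubated for 3 days, either in medium alone or in clarithromycin or erythromycin (tested range 0.01–1 μg/ml). Preincubation ran for at least two generations, judged by turbidity increase. Plates were read on day 3 and on extended incubation at days 5 to 14.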

[2] = tested on: Mycobacteroides abscessus; assay: Antimicrobial activity against Mycobacterium abscessus isolate MC1448 at day 5 preincubated with 0.1 ug/ml erythromycin for 3 days by broth microdilution method
Outline: (§2)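 Clarithromycin MIC by broth microdilution following CLSI guidelines. Before testing, organisms were preincubated for 3 days in medium alone or in clarithromycin or erythromycin (0.01–1 μg/ml), long enough for at least two generations judged by turbidity increase. MICs were read on day 3 and again on extended incubation out to day 14.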

[3] = tested on: Mycolicibacterium smegmatis; assay: Antimicrobial activity against Mycobacterium smegmatis transformed with erm allele Mycobacterium abscessus isolate MC719 preincubated with 2 ug/ml erythromycin for 20 to 24 hrs by broth microdilution method
[4] = tested on: Mycobacteroides abscessus; assay: Antimicrobial activity against Mycobacterium abscessus isolate MC719 at day 9 preincubated with 0.1 ug/ml for 3 days by broth microdilution method; outline: as §2
[5] = tested on: Mycobacteroides abscessus; assay: Antimicrobial activity against Mycobacterium abscessus isolate MC879-2 at day 7 by broth microdilution method; conditions: isolate MC879-2, 168 h
[6] = tested on: Mycobacteroides abscessus; assay: Antimicrobial activity against Mycobacterium abscessus isolate MC879 at day 9 preincubated with 0.1 ug/ml for 3 days by broth microdilution method
Outline: (§3)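 To test inducible resistance, cultures were preincubated for 3 days in clarithromycin or erythromycin, within 0.01–1 μg/ml. The period was set so cultures passed at least two generations, judged by turbidity increase. Clarithromycin MIC was then determined by CLSI-conforming broth microdilution and read on the stated day, from day 3 up to 14.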

[7] = tested on: Mycobacteroides abscessus; assay: Antimicrobial activity against Mycobacterium abscessus isolate MC719 at day 3 preincubated with 0.1 ug/ml for 3 days by broth microdilution method; outline: as §2
[8] = tested on: Mycobacteroides abscessus; assay: Antimicrobial activity against Mycobacterium abscessus isolate MC879-2 at day 5 by broth microdilution method; conditions: isolate MC879-2, 120 h
[9] = tested on: Mycobacteroides abscessus; assay: Antimicrobial activity against Mycobacterium abscessus isolate MAB30 at day 3 by broth microdilution method; conditions: isolate MAB30, 72 h; outline: as §1
[10] = tested on: Mycobacteroides abscessus; assay: Antimicrobial activity against Mycobacterium abscessus isolate MC719 at day 3 preincubated with 0.1 ug/ml erythromycin for 3 days by broth microdilution method; outline: as §2
[11] = tested on: Mycobacteroides abscessus; assay: Antimicrobial activity against Mycobacterium abscessus isolate MC720 at day 14 preincubated with 0.1 ug/ml for 3 days by broth microdilution method; outline: as §2
[12] = tested on: Mycobacteroides abscessus; assay: Antimicrobial activity against Mycobacterium abscessus isolate MC724 at day 3 preincubated with 0.1 ug/ml erythromycin for 3 days by broth microdilution method; outline: as §3
[13] = tested on: Mycobacteroides abscessus; assay: Antimicrobial activity against Mycobacterium abscessus isolate MC720 at day 5 preincubated with 0.1 ug/ml for 3 days by broth microdilution method
Outline: (§4)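 Clinical M. abscessus isolates were preincubated for 3 days, either in medium alone or in clarithromycin or erythromycin at 0.01 to 1 μg/ml, allowing at least two generations of growth judged by turbidity. The clarithromycin MIC was then determined by CLSI-conforming broth microdilution, with plates read on day 3 and on extended incubation (days 5 to 14).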

[14] = tested on: Mycobacteroides abscessus; assay: Antimicrobial activity against Mycobacterium abscessus isolate MC724 at day 9 preincubated with 0.1 ug/ml for 3 days by broth microdilution method; outline: as §3
[15] = tested on: Mycobacteroides abscessus; assay: Antimicrobial activity against Mycobacterium abscessus isolate MC719 at day 9 by broth microdilution method; conditions: isolate MC719, 216 h; outline: as §2
[16] = tested on: Mycobacteroides abscessus; assay: Antimicrobial activity against Mycobacterium abscessus isolate MC1082 at day 5 by broth microdilution method; conditions: isolate MC1082, 120 h; outline: as §1
[17] = tested on: Mycobacteroides abscessus; assay: Antimicrobial activity against Mycobacterium abscessus isolate MC723 at day 5 preincubated with 0.1 ug/ml erythromycin for 3 days by broth microdilution method; outline: as §4
[18] = tested on: Mycolicibacterium smegmatis; assay: Antimicrobial activity against Mycobacterium smegmatis transformed with erm allele Mycobacterium abscessus isolate MC879 preincubated with 2 ug/ml erythromycin for 20 to 24 hrs by broth microdilution method
[19] = tested on: Mycobacteroides abscessus; assay: Antimicrobial activity against Mycobacterium abscessus isolate MC958 at day 5 by broth microdilution method; conditions: isolate MC958, 120 h
Outline: (§5)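 Clarithromycin MIC by broth microdilution following CLSI guidelines. Organisms were preincubated […], for 3 days before the assay. This allowed at least two generations, judged by the rise in turbidity. The MIC was read at the stated day, with incubation extended from day 3 to as long as 14 days.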

[20] = tested on: Mycolicibacterium smegmatis; assay: Antimicrobial activity against Mycobacterium smegmatis transformed with erm allele Mycobacterium abscessus isolate MC958 preincubated with 2 ug/ml erythromycin for 20 to 24 hrs by broth microdilution method
[21] = tested on: Mycobacteroides abscessus; assay: Antimicrobial activity against Mycobacterium abscessus isolate MAB30 at day 9 by broth microdilution method; conditions: isolate MAB30, 216 h; outline: as §1
[22] = tested on: Mycobacteroides abscessus; assay: Antimicrobial activity against Mycobacterium abscessus isolate MC1448 at day 9 preincubated with 0.1 ug/ml erythromycin for 3 days by broth microdilution method; outline: as §2
[23] = tested on: Mycobacteroides abscessus; assay: Antimicrobial activity against Mycobacterium abscessus isolate MC720 at day 9 preincubated with 0.1 ug/ml erythromycin for 3 days by broth microdilution method; outline: as §2
[24] = tested on: Mycobacteroides abscessus; assay: Antimicrobial activity against Mycobacterium abscessus isolate MC879 at day 7 preincubated with 0.1 ug/ml for 3 days by broth microdilution method; outline: as §3
[25] = tested on: Mycobacteroides abscessus; assay: Antimicrobial activity against Mycobacterium abscessus isolate MC719 at day 14 by broth microdilution method; conditions: isolate MC719, 336 h; outline: as §2
[26] = tested on: Mycobacteroides abscessus; assay: Antimicrobial activity against Mycobacterium abscessus isolate MC879 at day 5 by broth microdilution method; conditions: isolate MC879, 120 h; outline: as §5
[27] = tested on: Mycobacteroides abscessus; assay: Antimicrobial activity against Mycobacterium abscessus isolate MC724 at day 3 preincubated with 0.1 ug/ml for 3 days by broth microdilution method; outline: as §3
[28] = tested on: Mycobacteroides abscessus; assay: Antimicrobial activity against Mycobacterium abscessus isolate MC958 at day 3 by broth microdilution method; conditions: isolate MC958, 72 h; outline: as §5
[29] = tested on: Mycobacteroides abscessus; assay: Antimicrobial activity against Mycobacterium abscessus isolate MC1448 at day 3 preincubated with 0.1 ug/ml for 3 days by broth microdilution method; outline: as §2
[30] = tested on: Mycobacteroides abscessus; assay: Antimicrobial activity against Mycobacterium abscessus isolate MC720 at day 5 preincubated with 0.1 ug/ml erythromycin for 3 days by broth microdilution method; outline: as §4
[31] = tested on: Mycobacteroides abscessus; assay: Antimicrobial activity against Mycobacterium abscessus isolate MC879 at day 14 preincubated with 0.1 ug/ml for 3 days by broth microdilution method; outline: as §3
[32] = tested on: Mycobacteroides abscessus; assay: Antimicrobial activity against Mycobacterium abscessus isolate MAB30 at day 14 preincubated with 0.1 ug/ml erythromycin for 3 days by broth microdilution method; outline: as §1
[33] = tested on: Mycolicibacterium smegmatis; assay: Antimicrobial activity against Mycobacterium smegmatis transformed with erm allele Mycobacterium abscessus isolate MC879-2 by broth microdilution method
[34] = tested on: Mycobacteroides abscessus; assay: Antimicrobial activity against Mycobacterium abscessus isolate MC723 at day 14 by broth microdilution method; conditions: isolate MC723, 336 h; outline: as §2
[35] = tested on: Mycobacteroides abscessus; assay: Antimicrobial activity against Mycobacterium abscessus isolate MC723 at day 7 preincubated with 0.1 ug/ml for 3 days by broth microdilution method; outline: as §2

SMILES: CC[C@H]1OC(=O)[C@H](C)[C@@H](O[C@H]2C[C@@](C)(OC)[C@@H](O)[C@H](C)O2)[C@H](C)[C@@H](O[C@@H]2O[C@H](C)C[C@H](N(C)C)[C@H]2O)[C@](C)(OC)C[C@@H](C)C(=O)[C@H](C)[C@@H](O)[C@]1(C)O [CLARITHROMYCIN]
- MIC [1]: ≤ 0.5 µg/mL
- MIC [2]: > 32 µg/mL
- MIC [3]: 16 µg/mL
- MIC [4]: > 32 µg/mL
- MIC [5]: > 32 µg/mL
- MIC [6]: > 32 µg/mL
- MIC [7]: ≤ 0.5 µg/mL
- MIC [8]: > 32 µg/mL
- MIC [9]: ≤ 0.5 µg/mL
- MIC [10]: ≤ 0.5 µg/mL
- MIC [11]: > 32 µg/mL
- MIC [12]: ≤ 0.5 µg/mL
- MIC [13]: 4 µg/mL (≈ 5.35 µM)
- MIC [14]: > 32 µg/mL
- MIC [15]: > 32 µg/mL
- MIC [16]: ≤ 0.5 µg/mL
- MIC [17]: 4 µg/mL
- MIC [18]: 16 µg/mL
- MIC [19]: 1 µg/mL (≈ 1.34 µM)
- MIC [20]: 16 µg/mL
- MIC [21]: ≤ 0.5 µg/mL
- MIC [22]: > 32 µg/mL
- MIC [23]: > 32 µg/mL
- MIC [24]: > 32 µg/mL
- MIC [25]: > 32 µg/mL
- MIC [26]: 1 µg/mL (≈ 1.34 µM)
- MIC [27]: ≤ 0.5 µg/mL
- MIC [28]: ≤ 0.5 µg/mL
- MIC [29]: > 32 µg/mL
- MIC [30]: 4 µg/mL
- MIC [31]: > 32 µg/mL
- MIC [32]: ≤ 0.5 µg/mL
- MIC [33]: 2 µg/mL (≈ 2.67 µM)
- MIC [34]: > 32 µg/mL
- MIC [35]: > 32 µg/mL
